High-throughput results from PubChem BioAssay.
Most compounds without a hit are left out; they make up all but 2% or so of the library.
AI-2 QS mod = Vibrio harveyi AI-2 quorum sensing modulation. Vibrio harveyi JMH597 AI-2 luminescence/OD600 ratio, 9 h; active compounds read low; strain lacks LuxN and CqsS sensors; 0 = neutral-control median. activity change, % at 7.5 µM. actives 0.4% (n = 300,000); in the data active means activity change below about -75%, passing the limit was not always enough; inconclusive means no clear call, values can overlap the other calls;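 further: luminescence divided by OD600 gain over 9 h not by final OD600 alone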
HIF act = HIF pathway transcriptional activation | U2OS HRE-luciferase reporter, luminescence; normalized: DMSO 0%, desferrioxamine 100% | actives 0.32% (n = 300,000) | activation, % at 7.5 µM (by protocol);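 active means mean activation of at least 10% of the iron chelator positive control signal, with at least half of replicates also reaching 10%; inconclusive means mean and replicate majority disagree about reaching 10%; inactive means mean and most replicates under 10%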
ARNT TACC3 PPI = disruptors of human ARNT/TACC3 interaction. AlphaScreen His-ARNT PAS-B/GST-TACC3 binding, luminescence; TACC3 fragment carries E629A point mutation. inhibition, % at 9.99 µM. actives 0.66% (n = 390,000). AID 623870;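 active means mean inhibition of replicates at least 50% and at least half of replicates each reaching 50%; inconclusive means half or more replicates reach 50% but mean below 50%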;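 further: 0% = complete ARNT plus TACC3 wells and 100% = ARNT alone without TACC3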
T cruzi repl = T. cruzi replication inhibition | inhibition, % (no concentration beside the values) | T. cruzi beta-gal in NIH3T3, luminescence, 90 h | AID 1885 | actives 1.4% (n = 300,000);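 active means mean inhibition across valid replicates above about 55%, limit read from the data; inconclusive means mean below that limit but half or more replicates reach it; inactive means mean below it, under half of replicates reach it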;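 further: signal also drops with host cell toxicity which is not excluded here; 0% = plate median of DMSO wells and 100% = zero luminescence signal; higher percent means less beta-gal luminescence so fewer parasites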
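Assay system: NIH/3T3 host cells with β-galactosidase reporter T. cruzi; input: 5,000 host fibroblasts per well; compound: single 50 nL compound addition per well in DMSO; timing: ≥90 h infection period, 3 h prior cell attachment; measured by: GalScreen β-gal luminescence, detergent lysis, 60 min; evaluation: percent inhibition of parasite-derived β-gal signal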
Starred values were filed as active, the others as inactive; ? = inconclusive; nt = not tested or not shown; ! = a repeat was not active.

SMILES | AI-2 QS mod | HIF act | ARNT TACC3 PPI | T cruzi repl
S=C(NCc1ccccn1)NN=Cc1ccccn1 | nt | nt | 58* | nt
CNC(=O)C[C@@H]1CC[C@H]2[C@H](COc3ccc(NC(=O)Nc4cccc(C)c4)cc3C(=O)N2C)O1 | nt | nt | 5 | nt
CN(C)C(=O)C[C@H]1CC[C@@H]2[C@H](COC[C@@H](O)CN2CC2CC2)O1 | nt | nt | -1 | nt
COc1cccc(-c2ccc3c(c2)[C@H]2[C@H](CCN2S(=O)(=O)c2ccccc2OC)[C@@H](CO)N3)c1 | nt | nt | -7 | nt
CCN(CC)c1ccc(N=Cc2ccccc2[N+](=O)[O-])cc1 | 20 | -1 | 41 | 74*
COCc1cn(CC[C@H]2CC[C@H](NC(=O)c3ccncc3)[C@@H](CO)O2)nn1 | nt | nt | -15 | nt
O=C(C1CCCCC1)N1C[C@H]2[C@@H](c3ccccc31)[C@H](CO)N2C(=O)c1ccccc1 | nt | nt | 1 | nt
CCC(=O)N(C)C[C@@H]1Oc2cc(-c3ccncc3)ccc2S(=O)(=O)N([C@H](C)CO)C[C@@H]1C | nt | nt | 0 | nt
CN(C)CCCNc1c2ccccc2nc2ccccc12 | 29 | -2 | -7 | 68*
CC(C)CC(=O)NC(c1ccccc1Cl)c1c(O)ccc2ccccc12 (stereo not given) | 20 | 0 | -6 | 10
O=C(NCCOc1ccc(F)cc1)c1ccccc1SCc1ccccc1 | -65 | 0 | -5 | 23
C[C@@H]1CN([C@@H](C)CO)C(=O)c2cc(C3=CCCC3)cnc2O[C@H]1CN(C)C(=O)Nc1ccc(F)cc1 | nt | nt | -6 | nt
FC(F)Sc1ccc(-n2cc(-c3ccccc3)[n+]3c2CCC3)cc1 | 35 | 0 | -7 | -14
Cc1ccc(S(=O)(=O)NCC[C@@H]2CC[C@H](NC(=O)NC(C)C)[C@@H](CO)O2)cc1 | nt | nt | -13 | nt
CS(=O)(=O)N(CC(=O)NC1CCCCC1)Cc1ccc(F)cc1 | 10 | 0 | -30 | -28
O=c1[nH]c(Nc2ccccc2)cc2cc(Br)ccc12 | 20 | 0 | 35 | -18
COC(=O)/C(C#N)=C/c1c(N2CCN(Cc3ccc4c(c3)OCO4)CC2)nc2c(C)cccn2c1=O | 17 | 410* | -3 | 40
Cc1ccc(C(=O)/C=C\C(=O)c2ccc(C)cc2)cc1 | -22 | 3 | 7 | 71*
O=C1CC(NS(=O)(=O)c2ccc([N+](=O)[O-])cc2)CN1c1ccc(Cl)cc1 (stereo not given) | 35 | 0 | nt | 62*
O=C(Nc1ccccc1)Nc1ccccc1-n1ccnc1 | -3 | -1 | -11 | 61*
CC(C)NC(=O)N[C@@H]1CC[C@H](CC(=O)N2CCCCC2)O[C@@H]1CO | nt | nt | -11 | nt
Cc1ccc(S(=O)(=O)N2CCN(S(=O)(=O)N(C)C)CC2)cc1 | 21 | 0 | 19 | -3
c1ccc(CSC2=NNC(c3ccccn3)S2)cc1 (stereo not given) | 14 | 14* | 11 | 63*
COc1ccc(CNC(=O)C2CSC(=O)C2)cc1 (stereo not given) | 4 | 0 | nt | 56*
O=C(NCc1ccccc1)C1CC(=O)N(C2CCCCCC2)C1 (stereo not given) | 16 | 0 | -5 | -9
SMILES | AI-2 QS mod | HIF act | ARNT TACC3 PPI | T cruzi repl
Cc1cc(C)c(C(=O)N2CCCC(N3CCN(c4cccc(C(F)(F)F)c4)CC3)C2)o1 (stereo not given) | 0 | 135* | 13 | ?
COc1ccc(/C=C/C(=O)N2c3ccccc3Sc3ccc(C(F)(F)F)cc32)cc1 | 42 | 0 | 0 | 57*
O=C(CCCCCCC(=O)Nc1ccccc1)NO | 29 | 190* | 0 | -11
CCn1c2ccccc2c2cc(NC(=O)CNCC3CCCO3)ccc21 (stereo not given) | 30 | 1 | 1 | 69*
CN(C)CCCN(C(=O)COc1ccc(Cl)cc1)c1nc2cc3c(cc2s1)OCCO3 | 29 | -2 | 12 | 57*
CC(=O)N(C)C[C@H]1Oc2cc(C#Cc3ccncc3)ccc2S(=O)(=O)N([C@@H](C)CO)C[C@H]1C | nt | nt | -6 | nt
CCN(C1CCCCC1)S(=O)(=O)c1ccc(S(=O)(=O)N(CC(=O)Nc2ccccc2)C2CC2)cc1 | 23 | 0 | -12 | 55*
NNC(=O)CSc1cccc2cccnc12 | 21 | 0 | 48* | -8
O=C(C[C@H]1CC[C@@H]2[C@H](COC[C@@H](O)CN2C(=O)c2cnccn2)O1)NCc1ccccc1 | nt | nt | 9 | nt
CCOC(=O)c1ccc(NC(=S)NC2CCCC2)cc1 | 9 | 1 | -1 | 2
COc1ccccc1S(=O)(=O)N[C@@H]1CC[C@H](CC(=O)NCc2cccc(F)c2)O[C@@H]1CO | nt | nt | 0 | nt
Cc1cccc(NC2=C(NCCO)C(=O)c3ccccc3C2=O)c1 | 37 | 3 | 39* | -6
CCOC(=O)c1c(NC(=O)CN2C(=O)NC3(CCC(C)CC3)C2=O)sc(C)c1-c1ccc(C)cc1 (stereo not given) | 7 | 39* | 2 | 6
OC(CN1CCCCC1)Cn1c2ccc(Cl)cc2c2cc(Cl)ccc21 (stereo not given) | 0 | -22 | 12 | 82*
C[C@@H]1CN([C@H](C)CO)C(=O)c2cc(NC(=O)Nc3ccc(C(F)(F)F)cc3)ccc2O[C@@H]1CN(C)S(=O)(=O)c1cn(C)cn1 | nt | nt | -7 | nt
CCOc1ccc(N/C(C)=C/C(=O)c2ccc(C)o2)cc1 | 4 | 0 | -7 | 60*
O=C(CN(Cc1ccc(F)cc1)C(=O)CCC(=O)Nc1nccs1)NCC1CCCO1 (stereo not given) | 20 | 31* | 8 | 2
O=C(Nc1ccccc1)C(Cl)C(=O)c1ccccc1 (stereo not given) | -82* | -24 | 2 | -4
Cc1ccccc1NC(=S)N=Nc1c(O)n(C)c2ccc(S(=O)(=O)N3CCOCC3)cc12 | 16 | -1 | 5 | 44
CN(CC1CCCO1)S(=O)(=O)c1ccc(C(=O)Nc2nccs2)cc1 (stereo not given) | 33 | 279* | -1 | -9
CC(C)OC(=O)C(=O)NNc1ccccc1 | 31 | 0 | nt | 58*
CC(=O)C1=NN(c2ccccc2)C(c2ccc3c(c2)OCO3)N1c1ccccc1 (stereo not given) | 8 | 0 | -47 | 20
c1ccc(-c2noc(-c3cccnc3)n2)nc1 | 21 | 0 | 20 | -8
CCC(=O)N1CCN(c2nc3ccc(Br)cc3s2)CC1 | 1 | 12* | 1 | -9
Cc1ccccc1NC(=S)N(CCCN1CCOCC1)Cc1cccnc1 | 35 | -1 | -4 | 5
SMILES | AI-2 QS mod | HIF act | ARNT TACC3 PPI | T cruzi repl
Oc1ccc(NC(=S)N=Nc2c(O)[nH]c3ccc(Br)cc23)cc1 | ? | -1 | 24 | -48
Cc1ccc(S(=O)(=O)N(C)C[C@H]2Oc3ccc(NC(=O)NC(C)C)cc3C(=O)N([C@H](C)CO)C[C@H]2C)cc1 | nt | nt | 0 | nt
COCC#Cc1cnc2c(c1)C(=O)N([C@H](C)CO)C[C@@H](C)[C@H](CN(C)C(=O)C1CCCCC1)O2 | nt | nt | 9 | nt
O=C(C1CCCC1)N1C[C@@H]2[C@H](c3ccccc31)[C@@H](CO)N2C(=O)Cc1ccccn1 | nt | nt | 22 | nt
Clc1ccc(C[n+]2cc(-c3ccccc3)n3c2CCCCC3)c(Cl)c1 | 25 | 0 | -12 | 55*
O=[N+]([O-])c1ccccc1/C=C/C=N/Nc1ccc(S(=O)(=O)Nc2ccc(Cl)cc2)cc1[N+](=O)[O-] | 22 | -1 | -1 | 68*
